Active and inactive are the calls of the source. The rule behind the calls is not given here.
Experiments:
Tobacco mosaic virus [1] = test: Antiviral activity against Tobacco mosaic virus strain U1 (TMV) infected Nicotiana tabacum cv. K326 leaves assessed as decrease in Tobacco mosaic virus coat protein level at 20 uM at 25 degC treated at 6 hr after viral inoculation measured after 48 hr by leaf disk method/western blot analysis; format: functional, organism-based
Summary of the method: (§1)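 N. tabacum cv. K326 leaves (5-6-leaf stage) mechanically inoculated with TMV (32 μg/mL in 0.01 M PBS). After 6 h, 1 cm disks without major veins were cut and floated on compound solution, with DMSO negative control and ningnanmycin positive control, at 25 °C for 48 h. Coat protein was then detected by SDS-PAGE and Western blot with polyclonal anti-TMV antibody and AP-conjugated anti-rabbit IgG using NBT/BCIP; samples run in duplicate.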

Tobacco mosaic virus [2] = test: Antiviral activity against Tobacco mosaic virus strain U1 (TMV) infected Nicotiana glutinosa leaves assessed as protective effect by decrease in local lesion number at 20 uM treated 6 hr prior to viral inoculation measured at 3-4 days after viral challenge; format: functional
Summary of the method: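 N. glutinosa plants pretreated with compound solutions (DMSO diluted in distilled water) or DMSO solution for 6 h, then inoculated with TMV and kept in an insect-free greenhouse 3-4 days until local lesions were visible; inhibition rate calculated from local lesion counts.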

Tobacco mosaic virus [3] = test: (§2) In vivo antiviral activity against Tobacco mosaic virus strain U1 (TMV) infected left side of Nicotiana glutinosa leaves assessed as decrease in local lesion numbers co-incubated with virus for 30 min before inoculation onto leaves measured at 3-4 days after viral challenge by half-leaf method; format: functional, organism-based
Summary of the method: (§3)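 Half-leaf test on N. glutinosa at the 5-6-leaf stage. Compound was dissolved in DMSO, diluted in water and mixed with TMV (32 μg/mL in 0.01 M PBS) for 30 min, then rubbed onto the left half-leaf; the right half received virus plus DMSO. Local lesions were counted after 3-4 days, with three repetitions. Inhibition % = (C−T)/C×100 using mean lesion counts. IC50 was taken from a 1.25-20 μM series.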

Tobacco mosaic virus [4] = test: as §2, with “numbers at 10 uM” for “numbers”; format: functional; summary of the method: as §3
Tobacco mosaic virus [5] = test: as §2, with “numbers at 5 uM” for “numbers”; format: functional; summary of the method: as §3
Tobacco mosaic virus [6] = test: as §2, with “numbers at 2.5 uM” for “numbers”; format: functional; summary of the method: as §3
Tobacco mosaic virus [7] = test: as §2, with “numbers at 1.25 uM” for “numbers”; format: functional; summary of the method: as §3
Tobacco mosaic virus [8] = test: as §2, with “numbers at 20 uM” for “numbers”; format: functional; summary of the method: as §3
Tobacco mosaic virus [9] = test: Antiviral activity against Tobacco mosaic virus strain U1 (TMV) infected Nicotiana tabacum cv. K326 leaves assessed as decrease in Tobacco mosaic virus coat protein level at 25 degC treated at 6 hr after viral inoculation measured after 48 hr by leaf disk method/western blot analysis; format: functional, organism-based; summary of the method: as §1
Tobacco mosaic virus [10] = test: Ratio of ningnamycin IC50 to compound IC50 for Tobacco mosaic virus strain U1 (TMV) infected left side of Nicotiana glutinosa leaves by half-leaf method; format: functional
Summary of the method: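 Ratio of IC50 values from the half-leaf N. glutinosa lesion assay, with ningnanmycin as the reference compound. Virus (32 μg/mL) was premixed with compound for 30 min before inoculation, and lesions were counted after 3-4 days.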

IC50 (Tobacco mosaic virus [3]) [µM]	Compound	inhibition (Tobacco mosaic virus [1])	inhibition at 20 µM (Tobacco mosaic virus [2]) [%]	inhibition in vivo at 10 µM (Tobacco mosaic virus [4]) [%]	inhibition in vivo at 5 µM (Tobacco mosaic virus [5]) [%]	inhibition in vivo at 2.5 µM (Tobacco mosaic virus [6]) [%]	inhibition in vivo at 1.25 µM (Tobacco mosaic virus [7]) [%]	inhibition in vivo at 20 µM (Tobacco mosaic virus [8]) [%]	inhibition (Tobacco mosaic virus [9])	Ratio IC50 (Tobacco mosaic virus [10])
	COC1=C[C@@H](C)[C@@H]2C[C@H]3OC(=O)C[C@H]4[C@@H](C)[C@H](OC)[C@@H](O)[C@H]([C@@]2(C)C1=O)[C@@]34C	inactive								
3.47	COC(=O)[C@@]12OC[C@]34[C@H]([C@@H](O)[C@@H]1O)[C@@]1(C)CC(=O)C(O)=C(C)[C@@H]1C[C@H]3OC(=O)[C@H](OC(C)=O)[C@@H]24 [BRUCEINE B]	Active	86.3	81.5	65.2	40.6	20.5	88.9		
	CC1=C[C@H](O)[C@@H](O)[C@]2(C)[C@H]3[C@@H](O)[C@H](O)[C@@]4(C)OC[C@@]35[C@@H](C[C@@H]12)OC(=O)[C@H](O)[C@]54O [BRUCEINE E]	Active						28.7		
	COC(=O)[C@@]12OC[C@]34[C@H]([C@@H](O)[C@@H]1O)[C@@]1(C)C=C(O[C@@H]5O[C@H](CO)[C@@H](O)[C@H](O)[C@H]5O)C(=O)[C@@H](C)[C@@H]1C[C@H]3OC(=O)[C@H](OC(=O)C=C(C)C)[C@@H]24 [BRUCEOSIDE A]	Active						24.1		
3.42	COC(=O)[C@]12OC[C@]34[C@H]([C@@H](O)[C@@H]1O)[C@@]1(C)CC(=O)C(O)=C(C)[C@@H]1C[C@H]3OC(=O)[C@H](OC(=O)C=C(C)C)[C@@H]24 [BRUSATOL]	Active	77.5	71.5	64.7	48.8	20	88.9	Dose-dependent effect	34
4.64	COC(=O)[C@]12OC[C@]34[C@H]([C@@H](O)[C@@H]1O)[C@@]1(C)CC(=O)C(O[C@@H]5O[C@H](CO)[C@@H](O)[C@H](O)[C@H]5O)=C(C)[C@@H]1C[C@H]3OC(=O)[C@H](OC(=O)C=C(C)C)[C@@H]24 [Bruceoside-B]	Active	90.2	66.7	53.8	31.7	21.4	78.4		
	COC(=O)[C@]12OC[C@@]34[C@@H](CC5=C(C)C(=O)C(O)=C[C@]5(C)[C@H]3[C@@H](O)[C@@H]1O)OC(=O)[C@H](OC(C)=O)[C@@H]24 [DEDYDROBRUCEINE B]	Active						59.1		
	COC(=O)[C@]12OC[C@]34[C@H]([C@@H](O)[C@@H]1O)[C@@]1(C)CC(=O)[C@H](O)[C@@H](C)[C@@H]1C[C@H]3OC(=O)[C@H](OC(=O)/C=C(\C)C(C)(C)OC(C)=O)[C@@H]24 [JAVANICOLIDE F]							52.1		
	COC(=O)[C@]12OC[C@]34[C@H]([C@@H](O)[C@@H]1O)[C@@]1(C)CC(=O)[C@H](O)[C@@H](C)[C@@H]1C[C@H]3OC(=O)[C@H](OC(=O)C=C(C)C)[C@@H]24 [JAVANICOLIDES E]							52		
	CNCC(=O)N[C@@H](CO)C(=O)N[C@H]1[C@H](O)[C@@H](O)[C@H](n2ccc(N)nc2=O)O[C@@H]1C(N)=O [NINGNANMYCIN]			67.5	46.6	37.9	28	25.3		
	CC1=C[C@H](O[C@@H]2O[C@H](CO)[C@@H](O)[C@H](O)[C@H]2O)[C@@H](O)[C@]2(C)[C@H]3[C@@H](O)[C@H](O)[C@]4(C)OC[C@@]35[C@@H](C[C@@H]12)OC(=O)[C@H](O)[C@]54O [YADANZIGAN]	Active						30.6		
5.66	COC(=O)[C@]12OC[C@]34[C@H]([C@@H](O)[C@@H]1O)[C@@]1(C)[C@H](O)[C@@H](O)C=C(C)[C@@H]1C[C@H]3OC(=O)[C@H](OC(C)=O)[C@@H]24 [YADANZIOSIDE D]	Active		59.2	48.4	38.5	21.4	70.8		
	COC(=O)[C@]12OC[C@]34[C@H]([C@@H](O)[C@@H]1O)[C@@]1(C)C=C(O[C@@H]5O[C@H](CO)[C@@H](O)[C@H](O)[C@H]5O)C(=O)[C@@H](C)[C@@H]1C[C@H]3OC(=O)[C@H](OC(C)=O)[C@@H]24 [YADANZIOSIDE F]	Active						31.1		
4.22	COC(=O)[C@]12OC[C@]34[C@H]([C@@H](O)[C@@H]1O)[C@@]1(C)CC(=O)C(O[C@@H]5O[C@H](CO)[C@@H](O)[C@H](O)[C@H]5O)=C(C)[C@@H]1C[C@H]3OC(=O)[C@H](OC(C)=O)[C@@H]24 [YADANZIOSIDE I]	Active		67.9	54.9	35.4	26.1	81.5		
	COC(=O)[C@]12OC[C@]34[C@H]([C@@H](O)[C@@H]1O)[C@@]1(C)C=C(O[C@@H]5O[C@H](CO)[C@@H](O)[C@H](O)[C@H]5O)C(=O)[C@@H](C)[C@@H]1C[C@H]3OC(=O)[C@H](OC(=O)/C=C(\C)C(C)(C)OC(C)=O)[C@@H]24 [Yadanzioside G]	Active						33.7		
4.86	COC(=O)[C@]12OC[C@]34[C@H]([C@@H](O)[C@@H]1O)[C@@]1(C)CC(=O)C(O[C@@H]5O[C@H](CO)[C@@H](O)[C@H](O)[C@H]5O)=C(C)[C@@H]1C[C@H]3OC(=O)[C@H](OC(=O)/C=C(\C)C(C)(C)O)[C@@H]24 [Yadanzioside L]	Active	54.4	64.3	53.3	35	20	73.8		

Compound	IC50 (Tobacco mosaic virus [3]) [µM]	inhibition (Tobacco mosaic virus [1])	inhibition at 20 µM (Tobacco mosaic virus [2]) [%]	inhibition in vivo at 10 µM (Tobacco mosaic virus [4]) [%]	inhibition in vivo at 5 µM (Tobacco mosaic virus [5]) [%]	inhibition in vivo at 2.5 µM (Tobacco mosaic virus [6]) [%]	inhibition in vivo at 1.25 µM (Tobacco mosaic virus [7]) [%]	inhibition in vivo at 20 µM (Tobacco mosaic virus [8]) [%]	inhibition (Tobacco mosaic virus [9])	Ratio IC50 (Tobacco mosaic virus [10])
CC1=CC(=O)[C@@H](O)[C@]2(C)[C@H]3[C@@H](O)[C@H](O)[C@]4(C)OC[C@@]35[C@@H](C[C@@H]12)OC(=O)[C@H](O)[C@]54O [BRUCEINE D]	5.29	Active	72.2	66.7	47.9	29.1	21.4	78.6		
CC1=CC(=O)[C@@H](O)[C@]2(C)[C@H]3[C@@H](O)[C@H](O)[C@]4(CO)OC[C@@]35[C@@H](C[C@@H]12)OC(=O)[C@H](O)[C@]54O [YADANZIOLIDE A]	5.5	Active		58.7	46.1	39.2	22.4	75		

From ChEMBL document CHEMBL3045676, “Anti-tobacco mosaic virus (TMV) Quassinoids from Brucea javanica (L.) Merr” (J Agric Food Chem, 2010)
